According to ChEMBL document CHEMBL4414574, “Structure-Based Discovery and Development of a Series of Potent and Selective Bromodomain and Extra-Terminal Protein Inhibitors” (J Med Chem, 2019):
Activity calls are given as the source filed them. The rule behind the calls is not given here.

Key:
[1] = Cmax in ICR mouse brain at 50 mg/kg, po administered via gavage measured after 0.25 to 24 hrs by UPLC/MS analysis; assay type: ADME, organism-based; set-up: dose 50 mg/kg, route oral
Procedure, shortened: (§1)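 Male ICR mice dosed orally in 1% DMSO/0.5% HPMC vehicle; plasma or brain drug levels used to derive Tmax, Cmax, AUC0-t, AUC0-inf and T1/2.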

[2] = tested on: MV4-11; test: Induction of apoptosis in human MV4-11 cells assessed as reduction in c-IAP2 level after 24 hrs by Western blot analysis; assay type: functional, cell-based
[3] = tested on: RKO; test: Antiproliferative activity against human RKO cells after 72 hrs by CCK8 or SRB assay; assay type: functional, cell-based
[4] = tested on: MV4-11; test: Antitumor activity against human MV4-11 cells xenografted in po dosed Balb/c nude mouse assessed as tumor growth inhibition administered once daily and measured twice a week by caliper method; assay type: functional, organism-based
[5] = AUC (0 to t) in ICR mouse plasma at 100 mg/kg, po administered via gavage measured after 0.25 to 24 hrs by UPLC/MS analysis; assay type: ADME, organism-based; set-up: time upper 24 hr, dose 100 mg/kg, time lower 0.25 hr, route oral
Procedure, shortened: (§2)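 Male ICR mice were dosed orally in 1% DMSO/0.5% HPMC vehicle. Plasma (and brain, where stated) concentrations gave Tmax, Cmax, T1/2, AUC0-t and AUC0-inf.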

[6] = Half life in ICR mouse plasma at 100 mg/kg, po administered via gavage measured after 0.25 to 24 hrs by UPLC/MS analysis; assay type: ADME, organism-based; procedure, shortened: as §1
[7] = AUC (0 to infinity) in rat plasma at 50 mg/kg, po; assay type: ADME, organism-based; set-up: dose 50 mg/kg, time infinity, route oral
Procedure, shortened: (§3)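 Compound was given orally or intravenously in 1% DMSO/0.5% HPMC vehicle. Concentrations in plasma, or in brain where stated, gave Tmax, Cmax, T1/2, AUC0-t and AUC0-inf.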

[8] = tested on: NCI-H1299; test: Antiproliferative activity against human NCI-H1299 cells after 72 hrs by CCK8 or SRB assay; assay type: functional, cell-based
[9] = Cmax in ICR mouse plasma at 100 mg/kg, po administered via gavage measured after 0.25 to 24 hrs by UPLC/MS analysis; assay type: ADME, organism-based; set-up: dose 100 mg/kg, route oral; procedure, shortened: as §1
[10] = AUC (0 to infinity) in dog plasma at 3 mg/kg, po; assay type: ADME, organism-based, Canis lupus familiaris; set-up: dose 3 mg/kg, route oral, time infinity; procedure, shortened: as §3
[11] = target: Voltage-gated inwardly rectifying potassium channel KCNH2 (Homo sapiens, UniProt Q12809); test: Inhibition of human ERG at 40 uM by automatic patch clamp method
[12] = tested on: MV4-11; test: Antitumor activity against human MV4-11 cells xenografted in Balb/c nude mouse assessed as tumor growth inhibition at 50 mg/kg, po administered once daily and measured twice a week by caliper method relative to control; assay type: functional; details: MV4-11, po, read-out: TGI
[13] = tested on: MDA-MB-468; test: Antiproliferative activity against human MDA-MB-468 cells after 72 hrs by CCK8 or SRB assay; assay type: functional, cell-based
[14] = Tmax in ICR mouse plasma at 50 mg/kg, po administered via gavage measured after 0.25 to 24 hrs by UPLC/MS analysis; assay type: ADME, organism-based
Procedure, shortened: (§4)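 Male ICR mice dosed orally at 50 mg/kg in 1% DMSO/0.5% HPMC; drug measured in plasma and brain.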

[15] = Tmax in ICR mouse brain at 50 mg/kg, po administered via gavage measured after 0.25 to 24 hrs by UPLC/MS analysis; assay type: ADME, organism-based; procedure, shortened: as §4
[16] = tested on: SW-620; test: Antiproliferative activity against human SW620 cells after 72 hrs by CCK8 or SRB assay; assay type: functional, cell-based
[17] = target: Bromodomain-containing protein 2 (Homo sapiens) (UniProt P25440); test: Inhibition of BRD2 bromodomain 2 (unknown origin)
Sequence of Bromodomain-containing protein 2 (Homo sapiens) (P25440 whole entry, looked up): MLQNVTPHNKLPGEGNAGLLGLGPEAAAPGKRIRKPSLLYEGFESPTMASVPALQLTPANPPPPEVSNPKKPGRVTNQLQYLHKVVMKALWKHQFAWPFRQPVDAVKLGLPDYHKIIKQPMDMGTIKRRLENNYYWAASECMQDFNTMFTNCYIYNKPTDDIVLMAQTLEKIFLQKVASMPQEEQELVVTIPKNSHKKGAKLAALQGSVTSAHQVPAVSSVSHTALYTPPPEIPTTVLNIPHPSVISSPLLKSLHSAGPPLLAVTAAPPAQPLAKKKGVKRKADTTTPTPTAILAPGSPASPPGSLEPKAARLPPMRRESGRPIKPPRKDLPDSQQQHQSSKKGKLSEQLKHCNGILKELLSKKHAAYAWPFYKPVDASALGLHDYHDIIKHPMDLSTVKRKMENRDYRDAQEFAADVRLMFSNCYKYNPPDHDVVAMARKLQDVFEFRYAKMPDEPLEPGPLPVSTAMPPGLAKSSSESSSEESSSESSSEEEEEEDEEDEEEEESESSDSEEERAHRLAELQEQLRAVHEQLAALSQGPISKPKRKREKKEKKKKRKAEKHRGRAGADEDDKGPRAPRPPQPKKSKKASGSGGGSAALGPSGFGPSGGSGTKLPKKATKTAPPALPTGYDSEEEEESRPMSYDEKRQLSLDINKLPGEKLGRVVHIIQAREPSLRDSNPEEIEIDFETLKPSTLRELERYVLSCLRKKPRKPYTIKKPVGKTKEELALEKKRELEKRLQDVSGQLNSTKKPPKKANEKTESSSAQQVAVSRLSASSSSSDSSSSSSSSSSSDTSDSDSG
Procedure, shortened: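 Bromodomain binding panel (32 bromodomains) screened at 1 μM; primary binding read-out reported as percent of control, lower values meaning stronger binding.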

[18] = target: Cytochrome P450 3A4 (Homo sapiens, UniProt P08684); test: Time-dependent inhibition of CYP3A4 in human liver microsomes at 10 uM using midazolam or testosterone as substrate preincubated up to 30 mins followed by NADPH generating system addition and measured after 10 mins; assay type: ADME
Sequence of Cytochrome P450 3A4 (P08684 whole entry): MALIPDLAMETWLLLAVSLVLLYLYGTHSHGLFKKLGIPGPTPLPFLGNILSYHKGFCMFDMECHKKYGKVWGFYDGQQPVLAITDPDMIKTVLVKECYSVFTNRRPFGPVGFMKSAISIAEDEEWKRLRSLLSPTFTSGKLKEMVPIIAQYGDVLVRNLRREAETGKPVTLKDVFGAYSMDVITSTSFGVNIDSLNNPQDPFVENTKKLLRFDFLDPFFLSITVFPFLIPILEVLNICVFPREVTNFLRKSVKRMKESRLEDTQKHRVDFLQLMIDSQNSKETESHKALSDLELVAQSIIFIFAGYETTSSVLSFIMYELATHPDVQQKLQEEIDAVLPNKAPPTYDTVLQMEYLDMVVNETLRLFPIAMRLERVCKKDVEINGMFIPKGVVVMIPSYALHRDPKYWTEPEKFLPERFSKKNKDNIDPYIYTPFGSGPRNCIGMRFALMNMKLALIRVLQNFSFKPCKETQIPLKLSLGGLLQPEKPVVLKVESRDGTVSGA
Procedure, shortened: (§5)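 Human liver microsomes 0.2 mg/mL, 100 mM phosphate pH 7.4, 10 μM test compound, preincubated 0, 5, 10 and 30 min at 37 °C; then NADPH plus probe cocktail (5 μM midazolam, 50 μM testosterone, 5 μM dextromethorphan, 10 μM diclofenac, 50 μM phenacetin, 50 μM S-(+)-mephenytoin) added; 10 min reaction; kobs in units of 10^-4/min.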

[19] = target: T1, Bromodomain-containing protein 4 (Homo sapiens, UniProt O60885); test: Inhibition of BRD4 bromodomain 2 (unknown origin)
[20] = target: Transcription initiation factor TFIID subunit 1 (Homo sapiens) (UniProt P21675); test: Binding affinity to human partial length TAF1 bromodomain 2 (D1521 to D1656 residues) expressed in Escherichia coli BL21 cells assessed as residual binding level at 1 uM measured after 1 hr by quantitative PCR based BROMOscan assay relative to control
Sequence of Transcription initiation factor TFIID subunit 1 (Homo sapiens) (P21675 whole entry, the tested form may be a part): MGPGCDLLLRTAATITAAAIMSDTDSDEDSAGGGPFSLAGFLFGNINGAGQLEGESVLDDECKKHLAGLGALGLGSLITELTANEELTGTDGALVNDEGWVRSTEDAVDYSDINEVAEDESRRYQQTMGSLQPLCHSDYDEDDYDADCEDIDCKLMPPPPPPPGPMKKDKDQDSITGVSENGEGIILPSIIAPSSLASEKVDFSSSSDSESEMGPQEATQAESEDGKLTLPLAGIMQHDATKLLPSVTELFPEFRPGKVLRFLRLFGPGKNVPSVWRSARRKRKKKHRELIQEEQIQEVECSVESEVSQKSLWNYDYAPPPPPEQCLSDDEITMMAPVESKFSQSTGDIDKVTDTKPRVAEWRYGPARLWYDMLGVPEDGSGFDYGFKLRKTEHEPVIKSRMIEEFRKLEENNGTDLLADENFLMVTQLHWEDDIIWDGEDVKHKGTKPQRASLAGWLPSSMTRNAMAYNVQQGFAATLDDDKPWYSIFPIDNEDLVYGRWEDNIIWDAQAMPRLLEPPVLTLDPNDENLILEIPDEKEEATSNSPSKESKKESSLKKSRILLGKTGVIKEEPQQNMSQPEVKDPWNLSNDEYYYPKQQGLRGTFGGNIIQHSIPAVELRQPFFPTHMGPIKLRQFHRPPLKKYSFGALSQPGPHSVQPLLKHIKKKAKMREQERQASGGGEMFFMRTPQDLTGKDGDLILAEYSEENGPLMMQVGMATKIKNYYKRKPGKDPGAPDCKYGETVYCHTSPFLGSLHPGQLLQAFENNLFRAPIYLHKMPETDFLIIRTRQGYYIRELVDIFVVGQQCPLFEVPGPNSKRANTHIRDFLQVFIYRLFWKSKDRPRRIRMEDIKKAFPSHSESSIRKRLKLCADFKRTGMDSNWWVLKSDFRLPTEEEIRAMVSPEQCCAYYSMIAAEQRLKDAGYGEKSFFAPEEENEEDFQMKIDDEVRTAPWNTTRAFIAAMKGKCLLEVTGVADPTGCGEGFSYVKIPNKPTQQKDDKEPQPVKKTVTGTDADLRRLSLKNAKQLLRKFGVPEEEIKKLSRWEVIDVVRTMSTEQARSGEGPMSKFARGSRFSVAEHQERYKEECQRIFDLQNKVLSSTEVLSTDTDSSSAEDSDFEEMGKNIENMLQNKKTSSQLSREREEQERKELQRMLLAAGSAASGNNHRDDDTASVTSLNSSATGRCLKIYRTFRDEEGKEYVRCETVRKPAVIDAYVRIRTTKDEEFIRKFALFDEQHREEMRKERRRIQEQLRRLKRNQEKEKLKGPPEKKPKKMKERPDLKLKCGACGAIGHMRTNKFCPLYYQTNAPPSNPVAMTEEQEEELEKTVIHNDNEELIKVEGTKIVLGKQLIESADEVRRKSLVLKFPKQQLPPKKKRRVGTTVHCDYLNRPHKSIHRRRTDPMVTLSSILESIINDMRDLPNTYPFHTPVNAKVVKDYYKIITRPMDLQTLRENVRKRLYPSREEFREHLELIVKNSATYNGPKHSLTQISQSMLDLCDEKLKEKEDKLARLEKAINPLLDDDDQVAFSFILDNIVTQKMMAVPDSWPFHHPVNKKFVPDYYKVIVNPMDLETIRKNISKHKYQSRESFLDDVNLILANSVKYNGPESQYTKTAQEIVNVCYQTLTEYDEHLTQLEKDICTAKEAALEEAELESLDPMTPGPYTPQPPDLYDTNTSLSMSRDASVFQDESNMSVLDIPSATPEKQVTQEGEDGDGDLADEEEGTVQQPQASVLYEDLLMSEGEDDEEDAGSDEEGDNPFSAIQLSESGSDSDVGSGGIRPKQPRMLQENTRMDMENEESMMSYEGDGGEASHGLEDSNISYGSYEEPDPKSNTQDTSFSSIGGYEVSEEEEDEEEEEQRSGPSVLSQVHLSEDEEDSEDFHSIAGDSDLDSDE
Procedure, shortened: (§6)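 Bromodomain panel screen (32 bromodomains) run at 1 μM single concentration; primary binding reported as 'Percent Control', lower values meaning stronger interaction.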

[21] = Half life in dog liver microsomes; assay type: ADME, Canis lupus familiaris, Microsome
[22] = tested on: MDA-MB-436; test: Antiproliferative activity against human MDA-MB-436 cells after 72 hrs by CCK8 or SRB assay; assay type: functional, cell-based
[23] = target: T1, Bromodomain-containing protein 4; test: Displacement of 5-FITC labelled (+)-JQ1 from His6-tagged human BRD4 bromodomain 1 expressed in Escherichia coli BL21(DE3) )-codon plus-RIL cells incubated for 4 hrs in dark condition by fluorescence anisotropy binding assay
[24] = tested on: HuTu80; test: Antiproliferative activity against human HuTu 80 cells after 72 hrs by CCK8 or SRB assay; assay type: functional, cell-based
[25] = Toxicity in Balb/c nude mouse xenografted with human MV4-11 cells assessed as effect on mouse survival at 10 to 50 mg/kg, administered once daily; assay type: organism-based; details: in vivo
[26] = AUC (0 to t) in ICR mouse plasma at 50 mg/kg, po administered via gavage measured after 0.25 to 24 hrs by UPLC/MS analysis; assay type: ADME, organism-based; set-up: time lower 0.25 hr, dose 50 mg/kg, time upper 24 hr, route oral; procedure, shortened: as §2
[27] = target: Histone acetyltransferase KAT2B (Homo sapiens) (UniProt Q92831); test: Binding affinity to human partial length PCAF (G715 to D831 residues) expressed in mammalian expression system assessed as residual binding level at 1 uM measured after 1 hr by quantitative PCR based BROMOscan assay relative to control; procedure, shortened: as §6
Sequence of Histone acetyltransferase KAT2B (Homo sapiens) (Q92831 whole entry, looked up, the tested form may be a part): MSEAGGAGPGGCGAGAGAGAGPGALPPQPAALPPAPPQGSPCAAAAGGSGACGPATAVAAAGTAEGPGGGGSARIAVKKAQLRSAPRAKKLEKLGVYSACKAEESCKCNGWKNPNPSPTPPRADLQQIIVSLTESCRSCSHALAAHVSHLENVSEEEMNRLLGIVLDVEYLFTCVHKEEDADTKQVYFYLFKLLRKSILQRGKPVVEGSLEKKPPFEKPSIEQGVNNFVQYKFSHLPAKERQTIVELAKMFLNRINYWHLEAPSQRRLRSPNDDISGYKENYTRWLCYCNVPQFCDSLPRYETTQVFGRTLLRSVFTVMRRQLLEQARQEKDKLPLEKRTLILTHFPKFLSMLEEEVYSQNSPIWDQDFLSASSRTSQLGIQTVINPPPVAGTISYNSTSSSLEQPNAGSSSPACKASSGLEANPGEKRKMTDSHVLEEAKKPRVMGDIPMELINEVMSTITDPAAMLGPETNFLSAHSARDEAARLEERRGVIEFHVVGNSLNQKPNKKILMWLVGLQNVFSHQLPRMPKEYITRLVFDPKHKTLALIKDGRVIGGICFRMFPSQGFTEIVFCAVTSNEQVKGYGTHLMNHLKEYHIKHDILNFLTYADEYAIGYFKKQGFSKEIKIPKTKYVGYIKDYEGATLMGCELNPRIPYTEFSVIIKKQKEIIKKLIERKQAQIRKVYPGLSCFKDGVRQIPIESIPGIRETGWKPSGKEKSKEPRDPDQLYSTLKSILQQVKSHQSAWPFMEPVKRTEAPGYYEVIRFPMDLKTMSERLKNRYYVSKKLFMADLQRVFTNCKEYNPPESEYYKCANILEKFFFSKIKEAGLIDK

[28] = target: Serine/threonine-protein kinase PLK1 (Homo sapiens) (UniProt P53350); test: Inhibition of full-length recombinant human His-tagged PLK1 expressed in baculovirus expression system at 10 uM using Ser/Thr 16 Peptide as substrate after 60 mins by Z-LYTE assay relative to control
Sequence of Serine/threonine-protein kinase PLK1 (Homo sapiens) (P53350 whole entry): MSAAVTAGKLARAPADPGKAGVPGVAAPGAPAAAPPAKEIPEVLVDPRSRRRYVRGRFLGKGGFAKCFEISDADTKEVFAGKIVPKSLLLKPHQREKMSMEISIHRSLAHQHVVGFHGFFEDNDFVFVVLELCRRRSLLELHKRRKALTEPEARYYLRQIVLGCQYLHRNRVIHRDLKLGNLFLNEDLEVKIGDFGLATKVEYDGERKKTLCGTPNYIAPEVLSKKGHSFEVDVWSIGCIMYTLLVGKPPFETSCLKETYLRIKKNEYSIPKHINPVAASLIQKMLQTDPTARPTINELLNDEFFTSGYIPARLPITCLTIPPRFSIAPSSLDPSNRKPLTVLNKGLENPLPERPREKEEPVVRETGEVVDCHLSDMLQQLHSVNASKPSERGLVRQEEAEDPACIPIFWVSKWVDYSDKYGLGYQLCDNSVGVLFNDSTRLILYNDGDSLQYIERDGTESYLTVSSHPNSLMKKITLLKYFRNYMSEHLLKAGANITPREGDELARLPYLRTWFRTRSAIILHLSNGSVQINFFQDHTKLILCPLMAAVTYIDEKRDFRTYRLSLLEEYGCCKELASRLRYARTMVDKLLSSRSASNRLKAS

[29] = target: Cytochrome P450 2C9 (Homo sapiens, UniProt P11712); test: Time-dependent inhibition of CYP2C9 in human liver microsomes at 10 uM using diclofenac as substrate preincubated up to 30 mins followed by NADPH generating system addition and measured after 10 mins; assay type: ADME; procedure, shortened: as §5
[30] = Clearance in dog liver microsomes; assay type: ADME, Canis lupus familiaris, Microsome; details: read-out: CLH
[31] = Drug uptake in plasma of Balb/c nude mouse xenografted with human MV4-11 cells at 10 to 50 mg/kg, po measured after 1 to 8 hrs; assay type: ADME, organism-based; details: in vivo
Procedure, shortened: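 MV4-11 xenografts in BALB/c nude mice given oral compound; drug concentrations in plasma and tumor tissue measured at 1 h and 8 h after dosing.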

With `Cc1ccc(-n2nc(C(=O)N3C[C@@H](C)N[C@@H](C)C3)nc2-c2ccc3c(c2)N(C2CCCC2)[C@H](C)C(=O)N3C)cc1` the Cmax [1] was 377 ng/mL, the Activity [2] was “Dose-dependent effect” and the Activity [3] was “Active”. For the same molecule, the TGI [4] was “Dose-dependent effect”, the AUC(0-t) [5] was 80600 ng·h/mL and the half-life [6] was 4.4 h. The AUC(0-inf) [7] was 4310 ng·h/mL, the Activity [8] was “Active” and the Cmax [9] was 13800 ng/mL. For the same molecule, the AUC(0-inf) [10] was 798 ng·h/mL, the “inhibition (INH)” value [11] was “Not Active” and the inhibition in vivo at 50 mg/kg [12] was 95.6%. For the same molecule, the Activity [13] was “Active”, the Tmax [14] was 1 h and the Tmax [15] was 1 h. For the same molecule, the Activity [16] was “Active”, the inhibition [17] was “Active” and the TDI [18] was 8 ×10⁻⁴ /min. For the same molecule, the inhibition [19] was “Active”, the Activity [20] was 5 to 20% and the half-life [21] was 0.3 h. For the same molecule, the Activity [22] was “Active”, the IC50 [23] was 5.3 nM and the Activity [24] was “Active”. For the same molecule, the Activity [25] was “Non-Toxic”, the AUC(0-t) [26] was 16700 ng·h/mL and the Activity [27] was 70 to 100%. For the same molecule, the inhibition [28] was less than 10%, the TDI [29] was “Not Active” and the microsomal CLint [30] was 77 µL/min/mg. For the same molecule, the Drug uptake [31] was “Active”.
